Results on seven compounds are retold here after ChEMBL document CHEMBL4706730, “A Set of Highly Sensitive Sirtuin Fluorescence Probes for Screening Small-Molecular Sirtuin Defatty-Acylase Inhibitors” (ACS Med Chem Lett, 2021).

For assay [1], the target named is T1, NAD-dependent protein deacetylase sirtuin-1 (Homo sapiens) (UniProt Q96EB6).
T1 sequence (whole entry): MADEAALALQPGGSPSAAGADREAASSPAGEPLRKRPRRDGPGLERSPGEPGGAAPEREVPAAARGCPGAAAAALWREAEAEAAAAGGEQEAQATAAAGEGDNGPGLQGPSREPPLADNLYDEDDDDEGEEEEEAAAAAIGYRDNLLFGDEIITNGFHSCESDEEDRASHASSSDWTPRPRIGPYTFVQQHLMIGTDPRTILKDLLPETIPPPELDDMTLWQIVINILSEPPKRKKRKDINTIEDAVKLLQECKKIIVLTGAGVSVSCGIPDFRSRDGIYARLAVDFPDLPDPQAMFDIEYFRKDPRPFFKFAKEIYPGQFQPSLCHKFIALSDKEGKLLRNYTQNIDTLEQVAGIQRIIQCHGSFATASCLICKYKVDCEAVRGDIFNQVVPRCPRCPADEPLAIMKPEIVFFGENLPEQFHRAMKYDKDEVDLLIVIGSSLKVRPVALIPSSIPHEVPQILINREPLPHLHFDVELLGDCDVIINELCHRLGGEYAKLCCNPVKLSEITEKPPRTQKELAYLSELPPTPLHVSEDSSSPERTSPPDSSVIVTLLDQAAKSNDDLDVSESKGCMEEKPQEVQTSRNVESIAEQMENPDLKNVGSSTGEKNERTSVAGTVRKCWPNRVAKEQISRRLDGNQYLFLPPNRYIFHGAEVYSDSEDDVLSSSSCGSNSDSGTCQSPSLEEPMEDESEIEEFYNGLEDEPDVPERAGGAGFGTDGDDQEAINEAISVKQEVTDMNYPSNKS
As to the kind of experiment: Binding affinity to SIRT1 (unknown origin) assessed as increase in fluorescence intensity at 2.5 uM measured at 5 mins interval for 1 hr in presence of NAD+ by fluorometric method relative to control. Put shortly: (§1)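 Each FITC/quencher FRET peptide probe was incubated with recombinant SIRT1–7 in 96-well half-area plates at 37 °C for 1 h. The fluorescence increase is reported as a fold change, SIRT(+) signal over SIRT(−) signal, after 1 h.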

In assay [2] the target is T2, NAD-dependent protein deacetylase sirtuin-7 (Homo sapiens) (UniProt Q9NRC8).
T2 sequence (whole entry): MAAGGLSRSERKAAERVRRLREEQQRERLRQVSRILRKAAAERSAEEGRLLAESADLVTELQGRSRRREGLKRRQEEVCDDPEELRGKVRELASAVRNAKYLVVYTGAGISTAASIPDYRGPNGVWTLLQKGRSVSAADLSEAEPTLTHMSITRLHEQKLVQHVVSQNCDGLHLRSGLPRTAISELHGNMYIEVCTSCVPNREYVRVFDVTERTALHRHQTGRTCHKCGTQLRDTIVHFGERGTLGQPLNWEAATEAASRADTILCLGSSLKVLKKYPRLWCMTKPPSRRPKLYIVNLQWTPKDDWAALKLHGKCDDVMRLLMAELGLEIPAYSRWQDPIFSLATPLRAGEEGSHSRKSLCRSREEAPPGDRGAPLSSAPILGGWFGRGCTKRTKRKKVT
Description: Binding affinity to SIRT7 (unknown origin) assessed as increase in fluorescence intensity at 2.5 uM measured at 5 mins interval for 1 hr in presence of NAD+ by fluorometric method relative to control. Put shortly: as §1

Assay [3] deals with NAD-dependent protein deacylase sirtuin-5, mitochondrial (Homo sapiens) (UniProt Q9NXA8). As to the kind of experiment: Binding affinity to SIRT5 (unknown origin) assessed as increase in fluorescence intensity at 2.5 uM measured at 5 mins interval for 1 hr in presence of NAD+ by fluorometric method relative to control. In short, it runs like this:
as §1

For assay [4], the target named is NAD-dependent protein deacylase sirtuin-6 (Homo sapiens) (UniProt Q8N6T7). Description: Binding affinity to SIRT6 (unknown origin) assessed as increase in fluorescence intensity at 2.5 uM measured at 5 mins interval for 1 hr in presence of NAD+ by fluorometric method relative to control. Put shortly: as §1
Chain of NAD-dependent protein deacylase sirtuin-6 (Homo sapiens) (Q8N6T7 whole entry): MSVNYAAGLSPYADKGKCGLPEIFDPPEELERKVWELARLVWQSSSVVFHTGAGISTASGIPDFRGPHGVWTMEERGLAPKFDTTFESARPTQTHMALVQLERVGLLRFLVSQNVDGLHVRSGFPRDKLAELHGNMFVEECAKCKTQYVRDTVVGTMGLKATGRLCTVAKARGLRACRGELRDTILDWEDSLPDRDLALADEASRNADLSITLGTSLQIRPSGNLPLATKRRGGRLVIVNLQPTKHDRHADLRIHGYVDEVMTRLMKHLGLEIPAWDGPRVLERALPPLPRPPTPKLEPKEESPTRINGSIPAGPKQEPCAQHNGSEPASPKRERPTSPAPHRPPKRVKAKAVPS
In assay [5] the target is T3, NAD-dependent protein deacetylase sirtuin-2 (Homo sapiens) (UniProt Q8IXJ6).
T3 sequence (whole entry): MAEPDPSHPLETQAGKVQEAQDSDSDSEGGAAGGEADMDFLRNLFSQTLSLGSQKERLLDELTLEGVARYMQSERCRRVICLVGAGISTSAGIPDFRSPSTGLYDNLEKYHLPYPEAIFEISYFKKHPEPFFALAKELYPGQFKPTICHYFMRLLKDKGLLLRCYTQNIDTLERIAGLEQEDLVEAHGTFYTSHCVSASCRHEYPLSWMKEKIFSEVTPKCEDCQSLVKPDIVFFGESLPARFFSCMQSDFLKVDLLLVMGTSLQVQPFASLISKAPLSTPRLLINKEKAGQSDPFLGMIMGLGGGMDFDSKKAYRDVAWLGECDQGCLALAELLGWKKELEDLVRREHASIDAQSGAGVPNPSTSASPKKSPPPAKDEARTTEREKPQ
Description: Binding affinity to SIRT2 (unknown origin) assessed as increase in fluorescence intensity at 2.5 uM measured at 5 mins interval for 1 hr in presence of NAD+ by fluorometric method relative to control. Put shortly: as §1

Assay [6] deals with T4, NAD-dependent protein lipoamidase sirtuin-4, mitochondrial (Homo sapiens) (UniProt Q9Y6E7).
T4 sequence (whole entry): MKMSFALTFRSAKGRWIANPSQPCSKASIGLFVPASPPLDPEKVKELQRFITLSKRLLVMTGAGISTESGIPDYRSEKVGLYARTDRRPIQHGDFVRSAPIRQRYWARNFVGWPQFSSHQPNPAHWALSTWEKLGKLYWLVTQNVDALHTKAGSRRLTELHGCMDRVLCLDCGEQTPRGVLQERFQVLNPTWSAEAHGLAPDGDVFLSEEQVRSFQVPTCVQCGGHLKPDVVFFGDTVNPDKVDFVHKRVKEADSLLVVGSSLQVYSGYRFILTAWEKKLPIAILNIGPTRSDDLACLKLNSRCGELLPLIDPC
Description: Binding affinity to SIRT4 (unknown origin) assessed as increase in fluorescence intensity at 2.5 uM measured at 5 mins interval for 1 hr in presence of NAD+ by fluorometric method relative to control. Put shortly: as §1

Assay [7] deals with T5, NAD-dependent protein deacetylase sirtuin-3, mitochondrial (Homo sapiens) (UniProt Q9NTG7).
T5 sequence (whole entry): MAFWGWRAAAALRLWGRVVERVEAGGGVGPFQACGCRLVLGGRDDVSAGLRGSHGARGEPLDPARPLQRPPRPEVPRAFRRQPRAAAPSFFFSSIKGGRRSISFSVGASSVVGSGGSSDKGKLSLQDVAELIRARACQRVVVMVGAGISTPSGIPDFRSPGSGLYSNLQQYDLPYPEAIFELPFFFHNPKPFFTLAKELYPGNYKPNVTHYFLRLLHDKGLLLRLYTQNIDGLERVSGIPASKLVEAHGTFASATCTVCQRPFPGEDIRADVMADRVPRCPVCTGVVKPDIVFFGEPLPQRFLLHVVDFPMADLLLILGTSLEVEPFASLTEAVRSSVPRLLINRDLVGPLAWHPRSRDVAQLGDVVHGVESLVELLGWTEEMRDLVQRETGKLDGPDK
As to the kind of experiment: Binding affinity to SIRT3 (unknown origin) assessed as increase in fluorescence intensity at 2.5 uM measured at 5 mins interval for 1 hr in presence of NAD+ by fluorometric method relative to control. Put shortly: as §1

Structures are written as SMILES. Numbered stars: 1 amine (or outer) side, 2 acyl side, 3 side chain; on linkers, the order of the positions; unused ones are H or OH. Square brackets hold non-standard residues; d marks the D form. Peptide text beside a SMILES is read from it. * marks the point of attachment. X1 = O=C(O)c1cc(NC(=S)*)ccc1-c1c2ccc(=O)cc-2oc2cc(O)ccc12; X2 = CN(CCC(=O)*)c1ccc(/N=N/c2ccc([N+](=O)[O-])cc2)cc1; Achc(trans-4) = O=C([C@H]1CC[C@H](N[*:1])CC1)[*:2]

Chain of NAD-dependent protein deacylase sirtuin-5, mitochondrial (Homo sapiens) (Q9NXA8 37-310 limits assumed): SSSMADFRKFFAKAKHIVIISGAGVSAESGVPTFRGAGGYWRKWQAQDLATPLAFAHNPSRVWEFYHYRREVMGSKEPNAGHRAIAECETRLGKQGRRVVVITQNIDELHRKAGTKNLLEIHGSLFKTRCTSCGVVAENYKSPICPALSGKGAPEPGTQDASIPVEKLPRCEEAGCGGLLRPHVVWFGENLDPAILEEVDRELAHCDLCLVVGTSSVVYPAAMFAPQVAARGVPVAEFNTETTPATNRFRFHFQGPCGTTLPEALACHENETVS

With `C[C@H](NC(=O)[C@@H](NC(=O)[C@H](CCC(N)=O)NC(=O)[C@H]1CC[C@H](NC(=S)Nc2ccc(-c3c4ccc(=O)cc-4oc4cc(O)ccc34)c(C(=O)O)c2)CC1)[C@@H](C)O)C(=O)N[C@@H](CCCNC(=N)N)C(=O)N[C@@H](CCCCNC(=O)CCN(C)c1ccc(/N=N/c2ccc([N+](=O)[O-])cc2)cc1)C(=O)N[C@@H](CO)C(=O)N[C@H](C(=O)NCC(=O)NCC(=O)O)[C@@H](C)O`, the fold change (FC) in assay [1] stood at 6.06; in assay [2], 1.04; in assay [3], 1.07; in assay [4], 9.38; in assay [5], 4.06; in assay [6], 1.2.
`C[C@H](NC(=O)CNC(=O)CNC(=O)[C@H](CCCCN)NC(=O)[C@H]1CC[C@H](NC(=S)Nc2ccc(-c3c4ccc(=O)cc-4oc4cc(O)ccc34)c(C(=O)O)c2)CC1)C(=O)N[C@@H](CCCCNC(=O)CCN(C)c1ccc(/N=N/c2ccc([N+](=O)[O-])cc2)cc1)C(=O)N[C@@H](CCCNC(=N)N)C(=O)N[C@@H](Cc1c[nH]cn1)C(=O)N[C@@H](CCCNC(=N)N)C(=O)N[C@@H](CCCCN)C(N)=O`: the fold change (FC) in assay [1] came to 14.7; in assay [2] it was 1.09; in assay [3], 1.07; in assay [4], 2.55; in assay [5], 10.3; in assay [6], 1.04.
With `C[C@H](NC(=O)CNC(=O)CNC(=O)[C@H](CCCCN)NC(=O)[C@H]1CC[C@H](NC(=S)Nc2ccc(-c3c4ccc(=O)cc-4oc4cc(O)ccc34)c(C(=O)O)c2)CC1)C(=O)N[C@@H](CCCCNC(=O)CCc1ccc(/N=N/c2ccc(N(C)C)cc2)cc1)C(=O)N[C@@H](CCCNC(=N)N)C(=O)N[C@@H](Cc1c[nH]cn1)C(=O)N[C@@H](CCCNC(=N)N)C(=O)N[C@@H](CCCCN)C(N)=O`, the fold change (FC) is 12 in assay [1]; 1.03 in assay [2]; 1.07 in assay [3]; 1.33 in assay [4]; 5.45 in assay [5]; 0.93 in assay [6].
Take `CN(CCC(=O)NCCCC[C@H](NC(=O)[C@H](Cc1ccccc1)NC(=O)[C@H](CO)NC(=O)[C@H](CCCCN)NC(=O)[C@H](CCCCN)NC(=O)[C@H]1CC[C@H](NC(=S)Nc2ccc(-c3c4ccc(=O)cc-4oc4cc(O)ccc34)c(C(=O)O)c2)CC1)C(=O)N[C@@H](CCC(=O)O)C(=O)N[C@@H](CCCNC(=N)N)C(=O)N[C@@H](CO)C(=O)N[C@@H](CO)C(N)=O)c1ccc(/N=N/c2ccc([N+](=O)[O-])cc2)cc1` (X1-[Achc(trans-4)]KKSFK(X2)ERSS-NH2): the fold change (FC) is 8.86 in assay [1]; 0.99 in assay [2]; 1.05 in assay [3]; 26.2 in assay [7]; 3.36 in assay [4]; 5.64 in assay [5]. Also, in assay [6], the fold change (FC) stood at 1.2.
As to `CC[C@H](C)[C@H](NC(=O)[C@H](CCCNC(=N)N)NC(=O)[C@H](Cc1ccc(O)cc1)NC(=O)[C@H](CC(=O)O)NC(=O)[C@H]1CC[C@H](NC(=S)Nc2ccc(-c3c4ccc(=O)cc-4oc4cc(O)ccc34)c(C(=O)O)c2)CC1)C(=O)N[C@@H](CCCCNC(=O)CCN(C)c1ccc(/N=N/c2ccc([N+](=O)[O-])cc2)cc1)C(=O)N[C@@H](CCCNC(=N)N)C(=O)N[C@@H](Cc1ccc(O)cc1)C(=O)N[C@@H](Cc1c[nH]cn1)C(=O)N[C@H](C(N)=O)[C@@H](C)O` (X1-[Achc(trans-4)]DYRIK(X2)RYHT-NH2), the fold change (FC) was found to be 5.85 in assay [1]; 1.05 in assay [2]; 1.15 in assay [3]; 26.7 in assay [7]; 1.19 in assay [4]; 6.97 in assay [5]. In addition, the fold change (FC) in assay [6] worked out at 1.25.
Consider `C[C@H](NC(=O)CNC(=O)CNC(=O)[C@H]1CC[C@H](NC(=S)Nc2ccc(-c3c4ccc(=O)cc-4oc4cc(O)ccc34)c(C(=O)O)c2)CC1)C(=O)N[C@@H](CCCCNC(=O)CCc1ccc(/N=N/c2ccc(N(C)C)cc2)cc1)C(=O)N[C@@H](CCCNC(=N)N)C(=O)N[C@@H](Cc1c[nH]cn1)C(=O)N[C@@H](CCCNC(=N)N)C(N)=O`, for which the fold change (FC) in assay [1] amounted to 10.9; in assay [2], 1.01; in assay [3], 1.03; in assay [7] it was 5.45; in assay [4] it was 1.05; in assay [5], 4.72. The fold change (FC) in assay [6] worked out at 0.92.
`CC(=O)N[C@@H](CCC(N)=O)C(=O)N[C@H](C(=O)N[C@@H](C)C(=O)N[C@@H](CCCNC(=N)N)C(=O)N[C@@H](CCCCNC(=O)CCc1ccc(/N=N/c2ccc(N(C)C)cc2)cc1)C(=O)N[C@@H](CO)C(=O)N[C@H](C(=O)NCC(=O)NCC(=O)NCCCNC(=S)Nc1ccc(-c2c3ccc(=O)cc-3oc3cc(O)ccc23)c(C(=O)O)c1)[C@@H](C)O)[C@@H](C)O`: the fold change (FC) in assay [1] came to 13.8; in assay [2] it was 1.04; in assay [3], 1.08; in assay [4], 3.6; in assay [5], 5.89; in assay [6], 1.03.
